Tests used:
Conditions in all cases: stereoisomer not certain
OR52I1 (Homo sapiens) = target: T1, OR52I1 (Homo sapiens) (UniProt Q8NGK6)
T1 sequence (whole entry): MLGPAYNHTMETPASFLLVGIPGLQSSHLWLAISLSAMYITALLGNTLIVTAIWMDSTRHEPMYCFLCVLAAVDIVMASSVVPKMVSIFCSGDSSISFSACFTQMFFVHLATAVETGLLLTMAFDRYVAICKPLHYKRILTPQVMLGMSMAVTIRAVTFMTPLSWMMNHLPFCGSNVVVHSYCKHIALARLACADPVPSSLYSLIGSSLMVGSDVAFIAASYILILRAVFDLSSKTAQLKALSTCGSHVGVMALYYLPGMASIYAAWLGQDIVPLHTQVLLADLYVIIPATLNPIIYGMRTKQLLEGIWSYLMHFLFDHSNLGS
Summary of the method: (§1)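 Assay methods differ from source to source, frequently being transient luciferase assays in mammalian cell lines. For each receptor–molecule pair, the label responsive (active) applies when the original authors judged the measured signal statistically different from baseline, and non-responsive (inactive) applies otherwise.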

OR52I2 (Homo sapiens) = target: T2, OR52I2 (Homo sapiens) (UniProt Q8NH67)
T2 sequence (whole entry): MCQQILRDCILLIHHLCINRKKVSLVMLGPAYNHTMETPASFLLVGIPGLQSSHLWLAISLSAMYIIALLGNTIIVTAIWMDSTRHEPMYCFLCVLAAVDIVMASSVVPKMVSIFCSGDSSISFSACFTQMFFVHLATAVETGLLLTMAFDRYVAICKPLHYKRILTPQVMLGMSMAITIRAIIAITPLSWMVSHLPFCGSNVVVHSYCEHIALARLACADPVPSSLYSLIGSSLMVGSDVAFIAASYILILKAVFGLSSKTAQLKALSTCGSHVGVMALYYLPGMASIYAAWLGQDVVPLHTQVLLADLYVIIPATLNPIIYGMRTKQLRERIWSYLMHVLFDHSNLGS
Summary of the method: as §1

OR52J3 (Homo sapiens) = OR52J3 (Homo sapiens) (UniProt Q8NH60)
Sequence of OR52J3 (Homo sapiens) (Q8NH60 whole entry): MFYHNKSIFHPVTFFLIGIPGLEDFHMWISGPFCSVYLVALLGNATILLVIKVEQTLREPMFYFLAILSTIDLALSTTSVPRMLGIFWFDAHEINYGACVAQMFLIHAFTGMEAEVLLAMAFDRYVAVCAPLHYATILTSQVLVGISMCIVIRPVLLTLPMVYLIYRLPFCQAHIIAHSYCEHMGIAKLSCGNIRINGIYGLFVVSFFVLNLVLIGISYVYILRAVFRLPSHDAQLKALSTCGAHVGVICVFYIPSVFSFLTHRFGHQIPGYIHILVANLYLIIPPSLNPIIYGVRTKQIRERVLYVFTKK
Summary of the method: as §1

OR52K1 (Homo sapiens) = target: T3, OR52K1 (Homo sapiens) (UniProt Q8NGK4)
T3 sequence (whole entry): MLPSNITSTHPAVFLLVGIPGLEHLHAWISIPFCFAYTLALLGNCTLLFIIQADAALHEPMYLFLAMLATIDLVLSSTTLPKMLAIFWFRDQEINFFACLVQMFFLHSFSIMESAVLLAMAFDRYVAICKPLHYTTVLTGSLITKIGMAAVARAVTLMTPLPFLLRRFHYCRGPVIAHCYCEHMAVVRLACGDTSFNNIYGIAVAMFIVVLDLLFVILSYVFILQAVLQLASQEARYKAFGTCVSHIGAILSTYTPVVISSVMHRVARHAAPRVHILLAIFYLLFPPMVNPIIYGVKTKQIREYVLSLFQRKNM
Summary of the method: as §1

OR52K2 (Homo sapiens) = target: T4, OR52K2 (Homo sapiens) (UniProt Q8NGK3)
T4 sequence (whole entry): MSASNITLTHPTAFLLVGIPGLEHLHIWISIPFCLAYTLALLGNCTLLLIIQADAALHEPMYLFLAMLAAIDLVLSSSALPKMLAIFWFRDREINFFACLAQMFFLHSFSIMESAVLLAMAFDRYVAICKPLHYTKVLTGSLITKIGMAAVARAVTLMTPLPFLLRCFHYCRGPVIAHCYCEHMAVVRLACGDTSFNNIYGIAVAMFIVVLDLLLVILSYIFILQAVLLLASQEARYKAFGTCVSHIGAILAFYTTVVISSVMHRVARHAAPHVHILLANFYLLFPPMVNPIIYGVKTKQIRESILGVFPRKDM
Summary of the method: as §1

OR52L1 (Homo sapiens) = target: T5, OR52L1 (Homo sapiens) (UniProt Q8NGH7)
T5 sequence (whole entry): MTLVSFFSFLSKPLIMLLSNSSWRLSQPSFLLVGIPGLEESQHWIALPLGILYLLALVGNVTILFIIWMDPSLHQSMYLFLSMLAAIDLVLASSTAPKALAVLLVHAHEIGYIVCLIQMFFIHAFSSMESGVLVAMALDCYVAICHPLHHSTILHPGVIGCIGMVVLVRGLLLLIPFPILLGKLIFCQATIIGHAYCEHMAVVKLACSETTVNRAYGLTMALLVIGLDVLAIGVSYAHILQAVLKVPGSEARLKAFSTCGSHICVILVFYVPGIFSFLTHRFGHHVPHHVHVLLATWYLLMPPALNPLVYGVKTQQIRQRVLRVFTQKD
Summary of the method: as §1

OR52M1 (Homo sapiens) = target: T6, OR52M1 (Homo sapiens) (UniProt Q8NGK5)
T6 sequence (whole entry): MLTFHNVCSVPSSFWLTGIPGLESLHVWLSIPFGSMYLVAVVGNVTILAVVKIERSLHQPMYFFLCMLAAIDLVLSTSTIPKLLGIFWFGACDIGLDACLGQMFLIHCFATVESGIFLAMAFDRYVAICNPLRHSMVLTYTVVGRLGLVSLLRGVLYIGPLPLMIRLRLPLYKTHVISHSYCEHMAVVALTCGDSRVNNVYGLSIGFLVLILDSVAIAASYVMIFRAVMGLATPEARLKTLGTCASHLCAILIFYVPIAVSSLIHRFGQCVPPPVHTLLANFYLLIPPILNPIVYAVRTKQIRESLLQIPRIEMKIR
Summary of the method: as §1

OR52N1 (Homo sapiens) = target: T7, OR52N1 (Homo sapiens) (UniProt Q8NH53)
T7 sequence (whole entry): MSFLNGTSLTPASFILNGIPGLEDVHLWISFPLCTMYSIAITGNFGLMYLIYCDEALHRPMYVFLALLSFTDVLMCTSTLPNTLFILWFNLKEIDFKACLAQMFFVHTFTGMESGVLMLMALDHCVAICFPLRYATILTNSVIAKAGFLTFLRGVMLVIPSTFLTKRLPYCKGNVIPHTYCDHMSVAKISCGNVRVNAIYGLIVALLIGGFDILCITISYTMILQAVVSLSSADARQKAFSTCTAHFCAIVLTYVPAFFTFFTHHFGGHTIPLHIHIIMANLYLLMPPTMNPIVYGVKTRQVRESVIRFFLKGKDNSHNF
Summary of the method: as §1

OR52N2 (Homo sapiens) = target: T8, OR52N2 (Homo sapiens) (UniProt Q8NGI0)
T8 sequence (whole entry): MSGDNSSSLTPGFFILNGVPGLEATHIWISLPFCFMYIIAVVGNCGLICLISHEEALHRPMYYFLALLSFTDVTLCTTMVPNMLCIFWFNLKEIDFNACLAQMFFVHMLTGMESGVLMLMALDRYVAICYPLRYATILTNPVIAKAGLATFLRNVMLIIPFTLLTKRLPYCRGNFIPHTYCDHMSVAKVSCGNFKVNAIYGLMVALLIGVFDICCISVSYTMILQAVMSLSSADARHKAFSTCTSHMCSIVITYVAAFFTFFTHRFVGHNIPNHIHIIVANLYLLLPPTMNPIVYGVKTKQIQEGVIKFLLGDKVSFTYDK
Summary of the method: as §1

OR52N4 (Homo sapiens) = target: T9, OR52N4 (Homo sapiens) (UniProt Q8NGI2)
T9 sequence (whole entry): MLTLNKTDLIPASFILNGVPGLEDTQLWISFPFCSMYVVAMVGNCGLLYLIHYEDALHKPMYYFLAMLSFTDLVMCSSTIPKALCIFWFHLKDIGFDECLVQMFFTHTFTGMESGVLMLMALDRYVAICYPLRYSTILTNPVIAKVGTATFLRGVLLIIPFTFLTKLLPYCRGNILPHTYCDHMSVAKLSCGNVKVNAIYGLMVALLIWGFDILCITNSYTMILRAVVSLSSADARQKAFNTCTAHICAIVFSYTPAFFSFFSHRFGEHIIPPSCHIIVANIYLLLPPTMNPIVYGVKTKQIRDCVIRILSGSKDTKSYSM
Summary of the method: as §1

OR52N5 (Homo sapiens) = target: T10, OR52N5 (Homo sapiens) (UniProt Q8NH56)
T10 sequence (whole entry): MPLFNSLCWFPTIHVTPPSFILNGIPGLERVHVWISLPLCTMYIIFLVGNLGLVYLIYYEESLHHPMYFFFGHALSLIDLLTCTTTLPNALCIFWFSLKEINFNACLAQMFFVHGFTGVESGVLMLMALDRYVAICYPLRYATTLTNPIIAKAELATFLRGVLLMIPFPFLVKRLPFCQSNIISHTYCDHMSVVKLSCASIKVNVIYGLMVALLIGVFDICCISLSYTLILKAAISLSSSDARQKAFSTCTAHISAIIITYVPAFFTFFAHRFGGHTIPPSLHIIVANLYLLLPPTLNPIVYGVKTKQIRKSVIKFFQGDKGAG
Summary of the method: as §1

OR52R1 (Homo sapiens) = target: T11, OR52R1 (Homo sapiens) (UniProt Q8NGF1)
T11 sequence (whole entry): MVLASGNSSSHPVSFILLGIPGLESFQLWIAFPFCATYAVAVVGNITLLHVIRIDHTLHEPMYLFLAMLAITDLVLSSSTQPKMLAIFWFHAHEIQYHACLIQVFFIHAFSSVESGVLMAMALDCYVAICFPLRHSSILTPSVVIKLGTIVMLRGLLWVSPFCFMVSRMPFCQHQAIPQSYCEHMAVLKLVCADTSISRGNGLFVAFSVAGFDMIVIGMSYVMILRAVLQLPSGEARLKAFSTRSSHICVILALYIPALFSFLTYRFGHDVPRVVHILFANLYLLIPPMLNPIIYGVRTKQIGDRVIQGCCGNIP
Summary of the method: as §1

OR52W1 (Homo sapiens) = target: T12, OR52W1 (Homo sapiens) (UniProt Q6IF63)
T12 sequence (whole entry): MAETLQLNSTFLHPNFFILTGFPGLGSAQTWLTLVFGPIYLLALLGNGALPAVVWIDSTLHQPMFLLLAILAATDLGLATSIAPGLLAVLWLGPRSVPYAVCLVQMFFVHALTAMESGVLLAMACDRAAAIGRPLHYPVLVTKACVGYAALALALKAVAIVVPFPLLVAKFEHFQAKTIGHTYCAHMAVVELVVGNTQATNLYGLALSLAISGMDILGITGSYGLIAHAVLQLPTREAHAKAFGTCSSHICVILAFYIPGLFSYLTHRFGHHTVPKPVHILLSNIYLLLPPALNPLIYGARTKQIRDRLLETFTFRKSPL
Summary of the method: as §1

OR56A1 (Homo sapiens) = target: T13, OR56A1 (Homo sapiens) (UniProt Q8NGH5)
T13 sequence (whole entry): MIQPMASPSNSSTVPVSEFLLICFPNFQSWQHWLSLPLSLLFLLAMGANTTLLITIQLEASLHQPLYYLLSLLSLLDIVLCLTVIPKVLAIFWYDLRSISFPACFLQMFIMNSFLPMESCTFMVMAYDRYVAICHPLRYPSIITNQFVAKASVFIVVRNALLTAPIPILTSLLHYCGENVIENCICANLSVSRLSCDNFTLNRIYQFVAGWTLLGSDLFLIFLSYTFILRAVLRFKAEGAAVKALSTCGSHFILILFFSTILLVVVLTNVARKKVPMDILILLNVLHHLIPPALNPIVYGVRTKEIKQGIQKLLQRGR
Summary of the method: as §1

OR56A3 (Homo sapiens) = target: T14, OR56A3 (Homo sapiens) (UniProt Q8NH54)
T14 sequence (whole entry): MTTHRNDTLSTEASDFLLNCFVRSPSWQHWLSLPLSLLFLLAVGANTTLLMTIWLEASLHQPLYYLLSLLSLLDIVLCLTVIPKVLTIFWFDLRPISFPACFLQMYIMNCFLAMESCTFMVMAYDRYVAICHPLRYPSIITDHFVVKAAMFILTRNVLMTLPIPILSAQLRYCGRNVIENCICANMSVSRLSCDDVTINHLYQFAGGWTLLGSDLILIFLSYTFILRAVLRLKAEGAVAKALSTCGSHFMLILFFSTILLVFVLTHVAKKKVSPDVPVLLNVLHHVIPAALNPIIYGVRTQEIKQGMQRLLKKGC
Summary of the method: as §1

OR56A4 (Homo sapiens) = target: T15, OR56A4 (Homo sapiens) (UniProt Q8NGH8)
T15 sequence (whole entry): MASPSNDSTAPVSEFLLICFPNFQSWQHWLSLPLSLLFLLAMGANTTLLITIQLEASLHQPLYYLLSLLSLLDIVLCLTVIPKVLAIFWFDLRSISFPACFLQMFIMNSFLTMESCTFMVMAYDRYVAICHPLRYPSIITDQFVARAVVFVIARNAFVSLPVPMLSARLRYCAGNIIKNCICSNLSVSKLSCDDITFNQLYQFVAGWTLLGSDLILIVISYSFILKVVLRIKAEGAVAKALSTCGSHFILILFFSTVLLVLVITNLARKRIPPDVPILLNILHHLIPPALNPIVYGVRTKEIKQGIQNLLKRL
Summary of the method: as §1

OR56A5 (Homo sapiens) = target: T16, OR56A5 (Homo sapiens) (UniProt P0C7T3)
T16 sequence (whole entry): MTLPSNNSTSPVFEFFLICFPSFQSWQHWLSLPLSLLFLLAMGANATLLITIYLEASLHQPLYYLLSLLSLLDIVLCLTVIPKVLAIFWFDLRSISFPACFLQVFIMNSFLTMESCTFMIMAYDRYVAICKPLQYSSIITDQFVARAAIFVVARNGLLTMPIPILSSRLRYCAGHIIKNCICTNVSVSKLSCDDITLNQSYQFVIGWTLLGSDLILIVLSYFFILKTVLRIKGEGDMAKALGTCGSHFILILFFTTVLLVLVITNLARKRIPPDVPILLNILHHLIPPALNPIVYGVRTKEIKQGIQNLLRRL
Summary of the method: as §1

OR56B1 (Homo sapiens) = target: T17, OR56B1 (Homo sapiens) (UniProt Q8NGI3)
T17 sequence (whole entry): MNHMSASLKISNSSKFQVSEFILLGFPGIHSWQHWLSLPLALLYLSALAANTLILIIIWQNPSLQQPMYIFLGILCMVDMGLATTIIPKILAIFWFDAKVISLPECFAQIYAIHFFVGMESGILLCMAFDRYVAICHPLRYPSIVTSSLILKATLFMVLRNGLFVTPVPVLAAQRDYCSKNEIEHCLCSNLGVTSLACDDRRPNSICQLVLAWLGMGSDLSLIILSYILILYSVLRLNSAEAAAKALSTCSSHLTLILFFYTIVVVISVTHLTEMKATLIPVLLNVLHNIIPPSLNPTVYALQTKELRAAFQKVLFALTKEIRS
Summary of the method: as §1

Measured: odorant receptor agonist call

CC(CO)CS (stereo not drawn)
inactive: OR52I1 (Homo sapiens) | OR52I2 (Homo sapiens) | OR52J3 (Homo sapiens) | OR52K1 (Homo sapiens) | OR52K2 (Homo sapiens) | OR52L1 (Homo sapiens) | OR52M1 (Homo sapiens) | OR52N1 (Homo sapiens) | OR52N2 (Homo sapiens) | OR52N4 (Homo sapiens) | OR52N5 (Homo sapiens) | OR52R1 (Homo sapiens) | OR52W1 (Homo sapiens) | OR56A1 (Homo sapiens) | OR56A3 (Homo sapiens) | OR56A4 (Homo sapiens) | OR56A5 (Homo sapiens) | OR56B1 (Homo sapiens)

Source: the M2OR odorant receptor database
